# M4 antag = CHRM4 antagonism in calcium assay. inhibition, % at 3 µM. CHO-hM4 cells, ACh EC80, Fluo-8 calcium fluorescence. actives 0.73% (n = 360,000);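 active means inhibition above its plate's cutoff, the mean inhibition of sample wells plus 3 SD, cut at about 27% in these data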;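 further: 0% = acetylcholine EC80 with DMSO and 100% = DMSO without agonist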
# M5 PAM = positive allosteric modulators of human muscarinic M5 receptor; AID 624038; P08912; activation, % at 3 µM; CHO-K1 hM5, Fluo-8 calcium, ACh EC20 PAM; 0% = ACh EC20, 100% = ACh EC100; actives 0.3% (n = 360,000);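 active means activation above the run cutoff, the mean activation of all test compounds plus 3 SD, cut at about 18% in these data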
# Target sequence (P08912 whole entry, looked up): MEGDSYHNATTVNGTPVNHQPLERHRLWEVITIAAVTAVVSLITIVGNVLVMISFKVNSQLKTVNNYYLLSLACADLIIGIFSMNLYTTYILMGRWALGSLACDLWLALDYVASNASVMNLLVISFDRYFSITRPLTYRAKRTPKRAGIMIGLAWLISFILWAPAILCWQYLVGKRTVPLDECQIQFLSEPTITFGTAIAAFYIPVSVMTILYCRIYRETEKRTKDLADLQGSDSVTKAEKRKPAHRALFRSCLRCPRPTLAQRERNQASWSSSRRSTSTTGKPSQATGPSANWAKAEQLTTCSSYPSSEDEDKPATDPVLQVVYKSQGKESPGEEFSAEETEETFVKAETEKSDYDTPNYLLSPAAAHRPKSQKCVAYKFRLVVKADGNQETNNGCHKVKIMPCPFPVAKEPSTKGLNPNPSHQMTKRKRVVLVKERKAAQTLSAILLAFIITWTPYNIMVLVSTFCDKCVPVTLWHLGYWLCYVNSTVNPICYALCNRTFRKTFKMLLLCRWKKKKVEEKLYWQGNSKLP
#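 Replicates: One well per compound, no replicates | System: Human M5 receptor in CHO-K1 cells | Benchmarks: Low control EC20 acetylcholine (0%), high control EC100 acetylcholine (100%) | Probe or stimulus: Acetylcholine, EC20 level | Times: Fluo-8 loading 80 min at 37 °C plus 30 min room temperature | Signal: Intracellular calcium via Fluo-8 fluorescence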
# CHRM5 agonist = CHRM5 agonism in calcium assay; CHO-K1 hM5 cells, Fluo-8 calcium fluorescence; 0% DMSO wells, 100% maximal acetylcholine response; activation, % at 3 µM; actives 0.19% (n = 360,000);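 active means activation above the run's mean over test compounds plus 3 SD, cut at about 23% in these data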;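 further: signal is peak over basal fluorescence ratio across the kinetic read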
# M4 ag = agonists of human muscarinic M4 receptor (CHRM4); CHO-K1 hM4/Gqi5, Fluo-8 calcium fluorescence; vehicle 0%, full acetylcholine response 100%; P08173; AID 624127; actives 0.14% (n = 360,000); activation, % at 3 µM;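 active means activation above the run mean over all test wells plus 3 SD, cut at about 32% in these data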;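 further: peak over basal fluorescence ratio per well then scaled between controls; 0% = DMSO wells and 100% = acetylcholine at EC100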
# M4 PAM = potentiates acetylcholine response at human M4 receptor. P08173. activation, % at 3 µM. CHO-K1 hM4/Gqi5, Fluo-8 calcium fluorescence, ACh EC20; 0% = ACh EC20, 100% = maximal ACh. actives 0.4% (n = 360,000);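 active means activation above its plate's cutoff, the mean activation of sample wells plus 3 SD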
# CHRM5 antagonist = blocks acetylcholine activation of human M5 receptor; inhibition, % at 3 µM; actives 0.59% (n = 360,000); CHO-hM5 cells, Fluo-8 calcium fluorescence, ACh EC80;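 active means inhibition above a per-plate cutoff, the mean of that plate's test compounds plus 3 SD, cut at about 27% in these data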;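 further: 0% = acetylcholine EC80 with DMSO and 100% = DMSO without agonist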
# * hit, by the source's call; ! = not confirmed by another sample. The list is not random: actives were taken first. Their share in the collection is about 1.8%.
SMILES,M4 antag,M5 PAM,CHRM5 agonist,M4 ag,M4 PAM,CHRM5 antagonist
CC(=O)Nc1ccc(S(=O)(=O)NC2=C(N3CCN(Cc4ccccc4)CC3)C(=O)c3ccccc3C2=O)cc1,31.1*!,-8.5,-1.8,12.8,0.2,19.1
CN(C)c1ccc(/C=C/c2ccc3ccccc3[n+]2C)cc1,-0.1,-4.9,-0.5,0.7,7.3,13.6
CCN(CC)c1ccc(/C=C(/C#N)c2nc3ccc(C)cc3[nH]2)c(OC(C)C)c1,56.0*,-18.5,58.5*,46.4*,-35.4,69.0*
Cc1ccc(NC(=O)c2ccc3c(c2)[nH]c(=O)n3C(C)C)cc1,1.2,-16.1,-0.6,4.6,-9.4,27.6*
Cc1ccc(N/C(N)=N/c2nc(C)cc(C)n2)cc1,25.5,-12.7,8.2,21.6,-23.5,4.7
Cc1csc(SCc2nnc(-c3ccc(Cl)cc3)o2)n1,8.9,1.0,-1.3,-1.3,7.3,-1.1
Cc1noc(C)c1S(=O)(=O)NC(=O)C1(C)CCN1C(=O)C1(c2ccc(Cl)cc2)CC1 (configuration not stated),-3.8,-0.1,0.8,-0.1,4.6,-2.7
O=C(Nc1cccc(C(F)(F)F)c1)N1CCC(c2nc(-c3ccc(F)cc3)no2)CC1,51.1*,-22.6,-1.6,16.3,-17.9,38.8*
CCCCn1c(=O)[nH]c2nc3cc(N)ccc3nc2c1=O,22.3,-10.9,21.8,56.7*,-24.0,15.7
CC1CCC2C(=O)N(c3ccc(NC4CCN(Cc5ccccc5)CC4)c([N+](=O)[O-])c3)C(=O)C2C1 (configuration not stated),28.8*,-35.7,-18.0,4.0,-59.3,24.3
COc1ccc(CN2CCC2(C)C(=O)NCc2ccc3c(c2)OCO3)c2ccccc12 (configuration not stated),-4.0,-2.9,-1.5,0.8,2.9,7.6
COc1ccc(-c2csc(NC(=O)c3ccc(S(C)(=O)=O)cc3)n2)cc1,7.2,-23.7,23.4*,24.1,-13.7,10.0
O=c1cccc2n1Cc1cc3ccccc3nc1-2,2.5,0.1,3.9,3.1,25.9*,10.8
CCN(c1ccccc1)S(=O)(=O)c1cc(C(=O)O)ccc1C,-0.6,12.9,-1.9,-0.1,17.3*,-6.5
Cc1c(NC(=O)c2cccs2)cccc1-c1nc2ccccc2s1,30.9*,2.1,1.8,8.6,-0.7,19.3
CC1CCCC(NC(=S)Nc2ccc(SC(F)F)cc2)C1C (configuration not stated),13.5,-15.5,2.8,10.4,-13.7,30.7*
Cc1ccc(NC(=O)CN2C(=O)NC3(CCCc4ccccc43)C2=O)cc1S(=O)(=O)N1CCOCC1 (configuration not stated),-6.3,-20.0,-9.2,20.1,-10.2,99.7*
COc1ccc(NC(=O)c2cc(C3CCCCN3S(=O)(=O)Cc3ccccc3)on2)c(C)c1 (configuration not stated),-10.3,-3.6,-2.1,2.0,3.1,1.4
CCCCCc1ccc(OCCCC[n+]2cccc(C)c2)c(CCCCC)c1,42.5*,-19.1,-9.8,0.9,-16.8,21.3
COc1ccc(C2=Nn3c(nnc3-c3ccccc3OC)SC2)cc1OCC1CC1,4.3,-6.2,-11.0,2.2,11.8,-2.7
Cc1ccc(S(=O)(=O)n2ccc3c2CCCC3=O)cc1,27.3*,-20.9,-8.7,1.9,-17.2,37.4*
COc1ccc(C(=O)NC[C@H]2O[C@@H](n3cnc4c(N)ncnc43)[C@H](O)[C@@H]2O)cc1OC,-5.9,2.8,2.4,0.7,4.6,-4.1
O=C(O)c1ccc(CNCc2ccccc2Cl)cc1,-9.8,6.7,-2.5,0.2,20.7,-7.4
CCOc1cc(CNCc2ccccc2)ccc1OCc1ccc(Cl)cc1,28.0*,-13.3,12.1,33.8*,-14.6,25.6
Cc1ccccc1C(O)c1cccnc1 (configuration not stated),-10.1,2.5,-1.1,0.7,4.1,-0.4
C[C@@H]1CN([C@H](C)CO)C(=O)CCCn2nncc2CO[C@H]1CN(C)S(=O)(=O)c1ccccc1F,-5.5,2.5,1.7,0.3,-1.0,-8.2
Cc1cccc(NC(=O)c2ccc(OCc3c(C)noc3C)cc2)c1,6.6,1.7,-4.7,2.7,-5.1,1.4
CCCCC(O)(CCN1CCOCC1)c1ccc(Cl)cc1 (configuration not stated),67.5*,-20.7,-10.5,0.4,-34.4,32.2*
CCCCN1C(=O)/C(=C/C=C2\Oc3ccccc3N2CC)SC1=S,21.6,-8.1,47.6*,19.5,-9.8,24.7
